Published values of several laboratories.
Target: 5-hydroxytryptamine receptor 3A (HTR3A, Homo sapiens, UniProt P46098)
Tested at: 10 µM
One construct used (P46098 24-478): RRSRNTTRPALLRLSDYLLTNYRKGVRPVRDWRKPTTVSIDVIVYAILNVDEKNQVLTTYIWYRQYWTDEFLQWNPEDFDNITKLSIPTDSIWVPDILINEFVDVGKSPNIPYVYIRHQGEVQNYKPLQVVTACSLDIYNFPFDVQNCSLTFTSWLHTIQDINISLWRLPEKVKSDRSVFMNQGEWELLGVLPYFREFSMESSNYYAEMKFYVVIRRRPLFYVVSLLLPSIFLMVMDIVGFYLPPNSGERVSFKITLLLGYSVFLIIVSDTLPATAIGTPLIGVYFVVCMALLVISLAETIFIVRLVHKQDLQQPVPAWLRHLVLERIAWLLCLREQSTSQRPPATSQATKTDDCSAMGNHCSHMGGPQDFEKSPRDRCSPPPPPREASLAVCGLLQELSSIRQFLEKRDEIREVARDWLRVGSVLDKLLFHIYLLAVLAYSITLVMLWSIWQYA

SMILES	effect on	technique	inhibition [%]
N#Cc1cc(Cn2c(N3CCCC3)nc3ccccc32)ccc1F	cell-free assay	–	-12.4
O=C(c1ccc(Cl)cc1)N(Cc1ccccc1)C1CCCCC1	ligand displacement	radioligand	1.9
CCCNc1nc2ccccc2n1Cc1ccc(Cl)cc1	cell-free assay	–	-1.96
O=C(NC1C2CCN(CC2)C1Cc1cccnc1)c1cc2ccccc2o1 (stereo not shown)	ligand displacement	radioligand	25
COc1cc2c3c(c1OC)-c1cc4c(cc1CC3N(CC1CC1)CC2c1ccccc1)OCO4 (stereo not shown)	ligand displacement	radioligand	-13.3
O=C1N=C(N2CCCCN2)S/C1=C\c1ccc(F)cc1O	ligand displacement	radioligand	17
CC[C@H](CC(=O)O)n1c(=O)c2ncccc2n(Cc2cn(C)c3cc(C)cc(C)c23)c1=O	cell-free assay	–	0.31
CCN(CC)c1ccc(C2Nc3ccc(C(=O)c4ccccc4)cc3NC3=C2C(=O)CC(C)(C)C3)cc1 (stereo not shown)	ligand displacement	radioligand	-5
COc1cc(N[C@@H]2CCCC[C@]2(O)C(F)(F)F)ccc1F	cell-free assay	–	11.6
COc1cc(NC(C)=O)c(Cl)cc1C(=O)Nc1nccs1	ligand displacement	radioligand	15.9
